Where a SMILES comes first, the peptide text is derived from it.
What was measured:
MV4;11 WT cells = experiment: CellTiter-Glo cell viability, WT MV4; format: cell-based, human; conditions: CTG, 24 h
recombinant human PEPD = biological target: T1, recombinant human PEPD (Homo sapiens, UniProt P12955); experiment: Inhibition of recombinant PEPD, alanine release assay; format: biochemical
T1 sequence (P12955 1-493): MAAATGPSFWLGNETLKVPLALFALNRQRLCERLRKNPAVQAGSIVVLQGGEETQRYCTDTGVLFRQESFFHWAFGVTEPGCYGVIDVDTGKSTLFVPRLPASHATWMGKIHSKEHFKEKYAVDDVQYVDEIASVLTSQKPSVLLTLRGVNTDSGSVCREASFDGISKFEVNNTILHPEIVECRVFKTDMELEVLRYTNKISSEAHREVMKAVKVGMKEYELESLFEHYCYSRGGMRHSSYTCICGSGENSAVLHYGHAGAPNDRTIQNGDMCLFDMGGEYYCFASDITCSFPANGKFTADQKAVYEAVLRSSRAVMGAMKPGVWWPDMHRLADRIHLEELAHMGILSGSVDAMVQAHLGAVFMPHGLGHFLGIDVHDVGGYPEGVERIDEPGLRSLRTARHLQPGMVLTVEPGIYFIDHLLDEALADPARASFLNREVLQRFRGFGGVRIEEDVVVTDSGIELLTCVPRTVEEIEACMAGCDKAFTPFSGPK

recombinant XPNPEP1 = recombinant XPNPEP1 (Homo sapiens, UniProt Q9NQW7); experiment: Inhibition of recombinant XPNPEP1, H-Lys; format: biochemical; conditions: for XPNPEP1 inhibition (in words): recombinant XPNPEP1
[1] = Stability in cell culture supernatants; format: in vitro ADME
Procedure, shortened: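 Test compounds are incubated in conditioned medium collected from MV4;11 cultures for 24 h at 37 °C. Intact compound and the free acid product are then quantified by LC/MS, with species identified by retention time. Values are means ± SEM of three biological replicates.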

MV4;11 CASP1^−/− cells = experiment: CellTiter-Glo cell viability, CASP1 knockout MV4; format: cell-based, human; conditions: for Cell death independent of CASP1 in MV4;11 cells (in words): WT and CASP1^−/− MV4;11, CTG, 24 h
Procedure, shortened: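 CASP1-knockout MV4;11 cells (generated previously) are grown alongside wild type in RPMI 1640 with 10% FBS at 37 °C in 5% CO2. Cells are plated at 2000 per well in 384-well plates and dosed by pin tool in three-fold dilutions, topping at 100 μM (down to 15.2 nM) or 10 μM (down to 1.5 nM). After 24 h, CellTiter-Glo luminescence is read (2 min shake, 10 min at 25 °C). IC50 values are means ± SEM of three biological replicates.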

OCI-AML2 cells [2] = experiment: PI uptake in OCI-AML2 cells; format: cell-based, human; conditions: 6.25 μM, compared to CQ31
Procedure, shortened: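 OCI-AML2 cells (2 × 10^4 per well, 384-well, RPMI) are treated with 6.25 μM compound, with PI added at 10 μM final. PI fluorescence (Ex/Em 535/617 nm) is recorded at 37 °C every 5 min over 6 h. Signals are baseline-corrected to DMSO vehicle and normalized to the maximum response. Values are means ± SEM of three biological replicates.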

[3] = system: DOX-inducible CARD8 E274R mutant THP-1 cells; experiment: CARD8 E274R mutant NT degradation assay in CARD8^−/− THP-1 cells; format: cell-based, human; conditions: DOX 100 ng/mL 16 h; VbP 10 μM, CQ31/CQ80 20 μM, VP-OMe 1 mM, MeBs 10 μM; 6 h
Procedure, shortened: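 Parental CARD8-knockout THP-1 cells carry a stably integrated doxycycline-inducible CARD8 E274R construct. Cells are grown in RPMI 1640 with L-glutamine and 10% FBS at 37 °C in 5% CO2. They are induced with or without DOX (100 ng/mL, 16 h), then exposed to test compounds for 6 h.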

THP-1 cells = experiment: LDH release and GSDMD cleavage in knockout THP-1 cells; format: cell-based, human; conditions: 20 μM, 24 h
MV4;11 cells = experiment: PI uptake in MV4; format: cell-based, human; conditions: 6.25 μM; WT, CASP1^−/−, CARD8^−/− cells
Procedure, shortened: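 MV4;11 cells (WT, CASP1−/− or CARD8−/−) were plated at 2 × 10^4 cells/well in 384-well format in RPMI and treated with test compound (6.25 μM) for 6 h before PI uptake monitoring. PI was added at 10 μM final. Fluorescence (Ex/Em 535/617 nm) was read every 5 min at 37 °C, baseline-corrected to DMSO vehicle and normalised to maximum response.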

[4] = system: N/TERT-1 immortalized keratinocytes; experiment: CTG cell viability in N/TERT-1 keratinocytes; format: cell-based, human; conditions: VbP 10 μM, CQ compounds 20 μM, 24 h
Procedure, shortened: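 N/TERT-1 keratinocytes are grown in keratinocyte serum-free medium with 1× penicillin/streptomycin, bovine pituitary extract (25 μg/mL) and EGF (0.2 ng/mL) at 37 °C in 5% CO2. Plating density is 2000 cells/well in 384-well plates, with compound added by pin tool. After 24 h, CellTiter-Glo reagent is added, plates are shaken 2 min, held 10 min at 25 °C, and luminescence is read. Values are means ± SEM of three biological replicates.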

OCI-AML2 cells [5] = experiment: CTG cell viability in WT and CARD8^−/− OCI-AML2 cells; format: cell-based, human; conditions: 24 h
Procedure, shortened: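 Test compound was added by pintool at various concentrations to OCI-AML2 cells (WT or CARD8−/−) plated at 2000 cells/well in 384-well format, in RPMI 1640 with L-glutamine and 10% FBS. Cells were incubated for 24 h at 37 °C in 5% CO2. CellTiter-Glo was then added, plates were shaken for 2 min and held at 25 °C for 10 min, and luminescence was read.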

[6] = system: MV4;11, OCI-AML2, and THP-1 cells; experiment: LDH release and GSDMD cleavage immunoblot in WT and CARD8^−/− cells; format: cell-based, human; conditions: 20 μM, 24 h, but not CARD8^−/−
[7] = biological target: CARD8-DPP9 ternary complex in HEK 293T^CASP1+GSDMD cells (Homo sapiens, UniProt Q86TI2); experiment: dTAG-based CARD8-DPP9 ternary complex disruption assay; format: cell-based; conditions: dTAG-13 500 nM; VbP 10 μM, CQ31 20 μM, CQ80 20 μM, VP-OMe 1 mM; 6 h; LDH release
human resting T cells = experiment: GSDMD cleavage in human resting T cells; format: cell-based; conditions: 20 μM, 24 h
Procedure, shortened: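 Primary human T cells (>90% purity by flow cytometry) are thawed in RPMI-1640 with 10% FBS and cultured with 30 U/mL IL-2. Cells receive test compound for 24 h, then are washed twice in PBS and lysed by sonication. Protein is normalized before SDS-PAGE, and blots are probed with an anti-GSDMD rabbit polyclonal and imaged by infrared fluorescence.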

[8] = system: BMDMs from C57BL/6J mice and RAW264.7 cells; experiment: LDH release and GSDMD cleavage in mouse BMDMs and RAW264.7 cells; format: cell-based; conditions: VbP 10 μM, CQ31/CQ80 20 μM, 24 h
Procedure, shortened: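 BMDMs: bone marrow is collected from femurs and tibias of 7–12-week-old C57BL/6J mice, strained (70 μm) and RBC-lysed. Cells are cultured 6 days at 37 °C in DMEM with 10% FBS and 15–20% L-cell medium, then replated. RAW264.7 cells are grown in DMEM with 10% FBS and seeded at 5 × 10^5 per well in 12-well plates. Both receive compound for 24 h. LDH is read relative to a Triton X-100 lysis control, and immunoblots use an anti-mouse GSDMD rabbit monoclonal. RAW264.7 data are means ± SEM, n = 3.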

Sequence of recombinant XPNPEP1 (Q9NQW7 whole entry): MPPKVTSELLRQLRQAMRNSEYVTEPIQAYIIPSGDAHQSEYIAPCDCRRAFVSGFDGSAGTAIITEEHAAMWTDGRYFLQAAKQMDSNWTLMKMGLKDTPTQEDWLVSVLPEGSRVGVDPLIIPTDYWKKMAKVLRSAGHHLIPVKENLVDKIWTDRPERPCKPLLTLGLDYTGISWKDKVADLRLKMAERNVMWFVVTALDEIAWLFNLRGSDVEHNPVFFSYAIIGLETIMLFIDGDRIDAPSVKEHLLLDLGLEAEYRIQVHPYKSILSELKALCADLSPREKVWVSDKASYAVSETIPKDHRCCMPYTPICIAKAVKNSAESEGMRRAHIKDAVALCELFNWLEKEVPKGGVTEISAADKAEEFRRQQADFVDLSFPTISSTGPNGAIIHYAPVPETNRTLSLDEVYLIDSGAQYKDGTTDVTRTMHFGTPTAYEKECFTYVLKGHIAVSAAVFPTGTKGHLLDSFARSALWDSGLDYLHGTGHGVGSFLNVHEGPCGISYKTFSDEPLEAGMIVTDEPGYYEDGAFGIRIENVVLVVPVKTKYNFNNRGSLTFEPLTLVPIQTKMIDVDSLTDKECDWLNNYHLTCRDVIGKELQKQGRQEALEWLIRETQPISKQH
Sequence of CARD8-DPP9 ternary complex in HEK 293T^CASP1+GSDMD cells (Q86TI2 whole entry, one chain of several): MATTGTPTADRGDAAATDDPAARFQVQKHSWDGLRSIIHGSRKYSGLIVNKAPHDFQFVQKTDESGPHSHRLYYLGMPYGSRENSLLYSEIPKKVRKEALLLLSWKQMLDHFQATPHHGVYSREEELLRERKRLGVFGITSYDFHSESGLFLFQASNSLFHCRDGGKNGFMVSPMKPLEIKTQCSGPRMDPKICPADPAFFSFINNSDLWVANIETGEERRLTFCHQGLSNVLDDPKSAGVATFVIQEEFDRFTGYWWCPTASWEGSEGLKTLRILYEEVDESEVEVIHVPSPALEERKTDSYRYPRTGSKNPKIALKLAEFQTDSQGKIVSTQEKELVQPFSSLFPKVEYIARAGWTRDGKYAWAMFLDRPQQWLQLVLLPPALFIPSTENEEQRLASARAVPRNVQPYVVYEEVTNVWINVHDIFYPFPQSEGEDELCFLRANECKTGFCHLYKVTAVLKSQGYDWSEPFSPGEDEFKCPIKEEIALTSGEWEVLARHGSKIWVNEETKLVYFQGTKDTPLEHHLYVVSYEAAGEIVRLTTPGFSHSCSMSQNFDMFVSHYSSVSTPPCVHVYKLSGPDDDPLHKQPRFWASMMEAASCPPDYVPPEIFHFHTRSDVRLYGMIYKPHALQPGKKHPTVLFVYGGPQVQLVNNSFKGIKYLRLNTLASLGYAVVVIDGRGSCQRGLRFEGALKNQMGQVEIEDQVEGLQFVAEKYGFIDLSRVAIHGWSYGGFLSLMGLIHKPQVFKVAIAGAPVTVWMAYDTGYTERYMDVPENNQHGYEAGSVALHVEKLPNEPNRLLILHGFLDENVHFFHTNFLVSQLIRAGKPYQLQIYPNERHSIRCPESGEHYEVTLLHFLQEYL

CC(C)C[C@@H](N)[C@H](O)C(=O)N1CCC[C@H]1C(=O)OC(C)(C)C [CQ34, tert-Butyl ((2S,3R)-3-Amino-2-hydroxy-5-methylhexanoyl)-L-pro-linate]
Cytotoxicity / activity against MV4;11 cells (in words) (MV4;11 WT cells): slightly more toxic
PEPD inhibition (in words) (recombinant human PEPD): inhibited PEPD and XPNPEP1 similarly
XPNPEP1 inhibition (in words) (recombinant XPNPEP1): inhibited PEPD and XPNPEP1 similarly
Stability in cell culture supernatants (in words) [1]: considerably more stable than CQ31 or CQ94
Time after which completely hydrolyzed [1]: ≤ 8 h

COC(=O)[C@H](CC(C)C)NC(=O)[C@@H](O)[C@H](N)CC(C)C [CQ52, Methyl ((2S,3R)-3-Amino-2-hydroxy-5-methylhexanoyl)-l-leucinate]
Cell death independent of CASP1 in MV4;11 cells (in words) (MV4;11 CASP1^−/− cells): triggered CASP1-independent cell death
PEPD inhibition (in words) (recombinant human PEPD): very weak PEPD and XPNPEP1 inhibitors
XPNPEP1 inhibition (in words) (recombinant XPNPEP1): very weak PEPD and XPNPEP1 inhibitors

COC(=O)[C@H](Cc1ccccc1)NC(=O)[C@@H](O)[C@H](N)CC(C)C [CQ72, Methyl ((2S,3R)-3-Amino-2-hydroxy-5-methylhexanoyl)-l-phenylalaninate]
Cell death independent of CASP1 in MV4;11 cells (in words) (MV4;11 CASP1^−/− cells): triggered CASP1-independent cell death
PEPD inhibition (in words) (recombinant human PEPD): very weak PEPD and XPNPEP1 inhibitors
XPNPEP1 inhibition (in words) (recombinant XPNPEP1): very weak PEPD and XPNPEP1 inhibitors

COC(=O)[C@@H](NC(=O)[C@@H]1CCCN1C(=O)[C@@H](O)[C@H](N)CC(C)C)C(C)C [CQ78, Methyl ((2S,3R)-3-Amino-2-hydroxy-5-methylhexanoyl)-l-prolyl-l-valinate]
Rate of lytic cell death by PI uptake in OCI-AML2 cells (OCI-AML2 cells [2]): caused more rapid lytic cell death

COC(=O)[C@H](CC(C)C)NC(=O)[C@@H]1CCCN1C(=O)[C@@H](O)[C@H](N)CC(C)C [CQ80, Methyl ((2S,3R)-3-Amino-2-hydroxy-5-methylhexanoyl)-l-prolyl-l-leucinate]
Additional cell death in CARD8 E274R assay (NT degradation) [3]: do not trigger as much degradation as MeBs
Sensitivity of PEPD and XPNPEP1 single knockout THP-1 cells (THP-1 cells): sensitive
Sensitivity of PEPD/XPNPEP1 double knockout THP-1 cells (THP-1 cells): completely resistant
Pyroptosis in DPP8/9^−/− THP-1 cells (THP-1 cells; LDH release and GSDMD cleavage): neither CQ80 nor CQ31 induced any additional pyroptosis
Rate of lytic cell death by PI uptake in OCI-AML2 cells (OCI-AML2 cells [2]): caused more rapid lytic cell death
PI uptake in MV4;11 cells (MV4;11 cells): induced PI uptake in WT but not CASP1^−/− or CARD8^−/−
Cell death in N/TERT-1 keratinocytes (human NLRP1 activation) [4]: does not activate
Cell death in OCI-AML2 cells (OCI-AML2 cells [5]): induced cell death in WT but not CARD8^−/−
LDH release and GSDMD cleavage [6]: induced lactate dehydrogenase (LDH) release and GSDMD cleavage
Pyroptosis after dTAG-13 treatment (ternary complex destabilization) [7]: induce more pyroptosis after dTAG-13 treatment
GSDMD cleavage in human resting T cells (human resting T cells): induced GSDMD cleavage
Fraction remaining intact ([1]; after 24 h at 37 °C): ~ 50%
Pyroptosis in mouse BMDMs and RAW264.7 cells (rodent NLRP1 activation) [8]: does not activate

CC(C)C[C@H](NC(=O)[C@@H]1CCCN1C(=O)[C@@H](O)[C@H](N)CC(C)C)C(=O)NCCc1ccccc1 [CQ116, (S)-1-((2S,3R)-3-Amino-2-hydroxy-5-methylhexanoyl)-N-((S)-4-methyl-1-oxo-1-(phenethylamino)pentan-2-yl)pyrrolidine-2-carboxamide]
Stability in cell culture supernatants (in words) [1]: completely stable

COC(=O)[C@H](CC(C)C)NC(=O)[C@@H](O)[C@H](N)Cc1ccccc1 [MeBs, bestatin methyl ester, reference compound]
Cell death independent of CASP1 in MV4;11 cells (in words) (MV4;11 CASP1^−/− cells): CASP1-independent cell death
Additional cell death in CARD8 E274R assay (NT degradation) [3]: still induce considerably more cell death

COC(=O)[C@@H]1CCCN1C(=O)[C@@H](N)C(C)C [VP-OMe, reference compound] (H-Val-Pro-OMe)
Additional cell death in CARD8 E274R assay (NT degradation) [3]: did not cause substantially more death
Pyroptosis after dTAG-13 treatment (ternary complex destabilization) [7]: induce more pyroptosis after dTAG-13 treatment

CC(C)[C@H](N)C(=O)N1CCC[C@H]1B(O)O [VbP, ValboroPro, reference compound]
Additional cell death in CARD8 E274R assay (NT degradation) [3]: did not cause substantially more death
Cell death in N/TERT-1 keratinocytes (human NLRP1 activation) [4]: induced cell death
Pyroptosis in mouse BMDMs and RAW264.7 cells (rodent NLRP1 activation) [8]: induced pyroptosis

C[C@H](NC(=O)[C@@H]1CCCN1C(=O)[C@@H]1CCCN1C(=O)[C@@H](O)[C@H](N)Cc1ccccc1)C(N)=O [apstatin, reference compound]
IC50 (MV4;11 CASP1^−/− cells; read-out: MV4;11 CASP1^−/− IC50, CTG cell viability after 24 h treatment): > 20 µM
Cytotoxicity / activity against MV4;11 cells (in words) (MV4;11 WT cells): not cytotoxic at all
IC50 (recombinant XPNPEP1; read-out: XPNPEP1 IC50 (μM ± SEM), recombinant XPNPEP1, H-Lys(abz)-Pro-Pro-pNA cleavage, means ± SEM of three biological replicates): 18 ± 1.7 µM

From article PMC10149104 (Journal of medicinal chemistry, 2023)
